Bioassay records deposited in PubChem by several laboratories.
Rows were chosen to be rich in hits. Some 2.9% of all compounds tested hit in one or more screens of this group.
NR1D1 modulator – modulators of Rev-erb alpha DNA binding, primary screen, biochemical, FITC-DNA, fluorescence polarization, uHTS | Nuclear receptor subfamily 1 group D member 1 (Homo sapiens), P20393 | Rev-erbα–FITC-DNA binding, 90 min | activity, % at 10 µM | 370,000 compounds, 0.79% hits;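 active = activity above about 14%, limit read from the data; passing the limit was not always enough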;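 also: 0% = DMSO wells with 35 nM protein and 100% = DMSO wells with 750 nM protein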
Target sequence (P20393 whole entry, looked up): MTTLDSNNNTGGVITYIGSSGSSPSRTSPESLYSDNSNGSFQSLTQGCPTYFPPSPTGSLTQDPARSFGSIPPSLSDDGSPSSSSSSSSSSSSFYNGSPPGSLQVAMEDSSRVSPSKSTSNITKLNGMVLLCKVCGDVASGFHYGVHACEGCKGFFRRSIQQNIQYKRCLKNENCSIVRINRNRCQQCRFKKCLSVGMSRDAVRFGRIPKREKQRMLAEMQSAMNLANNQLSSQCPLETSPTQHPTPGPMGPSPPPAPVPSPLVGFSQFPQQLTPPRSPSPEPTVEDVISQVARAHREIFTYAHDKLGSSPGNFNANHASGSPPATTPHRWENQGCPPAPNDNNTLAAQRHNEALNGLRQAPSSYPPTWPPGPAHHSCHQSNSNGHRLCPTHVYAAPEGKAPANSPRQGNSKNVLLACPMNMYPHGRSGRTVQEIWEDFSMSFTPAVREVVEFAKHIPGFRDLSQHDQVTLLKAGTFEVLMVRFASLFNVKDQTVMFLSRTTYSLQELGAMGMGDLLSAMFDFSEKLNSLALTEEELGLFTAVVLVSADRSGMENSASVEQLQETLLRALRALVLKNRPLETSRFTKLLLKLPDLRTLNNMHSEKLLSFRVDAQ
MIN6 prolif-1 – inducers of MIN6 beta-cell proliferation, primary screen, ATP luminescence, uHTS | 330,000 compounds, 0.29% hits | proliferation, % at 10 µM | AID 2380, 2010 | MIN6 cells proliferation, ATPlite luminescence, 48 h; cells starved in 0.2% serum; 100% = growth in 10% serum;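 active = compounds whose signal lies at least 3.5 SD above the mean of all wells on their plate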;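 also: 0% = DMSO-treated cells in low-serum medium and 100% = 10% serum control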
PG9 binder – binders of HIV-1 gp120 antibody PG9, primary screen, biochemical, TR-FRET; 360,000 compounds, 0.43% hits; TR-FRET gp120-PG9 antibody binding; inhibition, % at 6.7 µM; HIV-1 gp120 / PG9 antibody interaction; in the data active = inhibition above about 8.5%
iPSC survival up – enhancers of single-cell hiPSC survival, primary screen, ATPlite luminescence; 100% = ROCK inhibitor wells, 0% = DMSO; survival enhancement, % at 20 µM; 360,000 compounds, 0.044% hits; in the data active = survival enhancement above about 18%;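 also: cells exposed to compounds for 16 hours before the ATP read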
H9c2 TAG inh – inhibitors of triacylglycerol accumulation, primary screen, cell-based, uHTS, fluorescence, H9c2. inhibition, % at 12.5 µM. 230,000 compounds, 0.66% hits. AID 651582, 2012. H9c2 cells, Nile Red lipid (TAG) fluorescence; cells loaded with 200 µM oleic acid;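 active = pattern-corrected inhibition of lipid staining of at least 50% with the nuclear-stain viability signal not falling by more than 50%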;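 also: 0% = DMSO wells and 100% = triacsin C control wells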
T cruzi repl – inhibitors of intracellular T. cruzi growth, primary screen, luminescence, NIH3T3 host cells. T. cruzi beta-gal in NIH3T3, 90 h. inhibition, % (no concentration beside the values). 300,000 compounds, 1.4% hits. AID 1885, 2009;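 active = mean inhibition across valid replicates above about 55%, limit read from the data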;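 also: signal also drops with host cell toxicity which is not excluded here; 0% = plate median of DMSO wells and 100% = zero luminescence signal; higher percent means less beta-gal luminescence so fewer parasites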
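Assay system: NIH/3T3 fibroblasts plus reporter T. cruzi. Amount: NIH/3T3 cells, 5,000 per well. Buffer or medium: DMEM, 2% fetal bovine serum. Doses: compound pinned at 50 nL/well, DMSO. Schedule: ≥90 h infection period, 3 h prior cell attachment. Signal: luminescent β-galactosidase signal after 60 min lysis. Read-out: parasite load inhibition, %.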
MIN6 prolif-2 – inducers of beta-cell proliferation in MIN6, confirmation, MIN6 cells, mouse | ATPlite luminescence, 48 h; cells kept in 0.2% serum; scaled between 0.2% and 10% serum | proliferation increase, % at 50 µM | 920 tested, under 10 active | shares compounds with MIN6 prolif-1;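 active = proliferation increase above 40% at any of the four tested concentrations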
PG9 binder conf – binders of anti-gp120 antibody PG9, confirmation, biochemical, TR-FRET; shares compounds with PG9 binder; AID 651571, 2012; 1,500 compounds, 90% hits; inhibition, % at 6.7 µM; TR-FRET PG9 antibody binding; in the data active = inhibition above about 9%
PGV04 Ab binding – binders of control antibody PGV04, counter-screen for PG9 antibody binder project, biochemical, TR-FRET, distinct HIV envelope site; TR-FRET PGV04 antibody-gp120 binding; shares compounds with PG9 binder; inhibition, % at 6.7 µM; 1,500 compounds, 95% hits; in the data active = inhibition above about 9.5%
PG9 bind DR – small-molecule binders of antibody PG9, dose response, biochemical, TR-FRET, HIV-1 gp120 antibody; TR-FRET PG9 antibody-gp120 binding inhibition; IC50, µM; 95 tested, under 10 active; shares compounds with PG9 binder; in the data active = IC50 below about 10 µM
PGV04 binding DR – binders of control antibody PGV04, dose response, counter-screen for PG9 antibody binder project, biochemical, TR-FRET, distinct HIV envelope site; 95 compounds, 20% hits; AID 651937, 2012; shares compounds with PG9 binder; IC50, µM; TR-FRET binding to control antibody PGV04
PG126 binding DR – binders of control antibody PG126, dose response, counter-screen for PG9 antibody binder project, biochemical, TR-FRET, distinct HIV envelope site; shares compounds with PG9 binder; TR-FRET binding to antibody PG126, counterscreen; IC50, µM; 95 compounds, 20% hits; AID 651939, 2012
NR1D1 mod conf – modulators of Rev-erb alpha DNA binding, confirmation, biochemical, FITC-DNA, fluorescence polarization, single point; AID 1259319, 2017; 3,000 compounds, 61% hits; shares compounds with NR1D1 modulator; activation, % at 25 µM; 90 min;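 active = activation at or above a set limit, or at least 3 SD above the negative control mean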;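 also: 0% = 35 nM protein with DMSO and 100% = 750 nM protein high control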
* = called active by the depositor; i = inactive; . = no result shown. Rule as the data show it, unless noted: active = IC50 below about 9 µM; inactive = the rest.

SMILES	NR1D1 modulator	MIN6 prolif-1	PG9 binder	iPSC survival up	H9c2 TAG inh	T cruzi repl	PG9 binder conf	PGV04 Ab binding	others
CN(C)CCNC(=O)c1cccc2nc3cccc(F)c3nc12	0	.	-9	-3	92	.	.	.
COc1ccc(-c2nnn(CC(=O)N(CC(=O)NC3CCCC3)c3ccccc3)n2)cc1OC	0	-1	-1	0	-1	-5	.	.
Nc1nc(-c2ccccc2)c(N=Nc2cccc3ccccc23)s1	0	-6	0	1	.	27	.	.
CC1CC(C)CN(C(=O)COC(=O)CN2C(=O)c3ccccc3C2=O)C1 (stereo unspecified)	-4	-4	2	-2	-7	.	.	.
C=CCOC(=O)c1sc(NC(=O)c2ccc(OC)cc2)nc1C	39*	-1	18*	0	-14	-21	22*	39*	NR1D1 mod conf=25*
CC(C)c1ccc(OCC(=O)NC(=S)Nc2ccc3c4c(cccc24)CC3)cc1	7	0	11*	-2	.	3	11*	12*
C[C@H]1CCC[C@]2(O[C@H](CCO)C[C@H](O)[C@H]2O)O1	-1	1	0	8	9	-27	.	.
CCc1ccc(-c2nc(CN3CCC(C(=O)NCCN(CC)c4ccccc4)CC3)c(C)o2)cc1	1	-6	-4	-2	41	30	.	.
CCNc1nc(Cl)nc(-c2cn(-c3ccccc3)c3ccccc23)n1	42*	-6	11*	0	.	-25	9.0*	9.4*	NR1D1 mod conf=14
COCCn1c(SCC(=O)NCCCN2CCCC2=O)nc2ccccc2c1=O	2	2	-2	-2	11	.	.	.
CC(=O)c1sc(C(C)(C)C)cc1NC(=O)CCC(=O)O	1	-1	10*	0	-1	-1	19*	23*
COc1ccc(-n2nc3c(N4CCC(C(=O)NCc5cccc(C)c5)CC4)nnc(C)c3c2C)cc1	5	-8	-4	0	.	26	.	.
COc1cc(OC)cc(-c2c(Sc3ccccc3)c3cc(-c4ccc5c(c4)OCCO5)ccc3n2C)c1	23*	.	45*	-1	.	.	55*	73*	NR1D1 mod conf=21*
Cc1ccc(S(=O)(=O)CCC(=O)N(CCCN2CCOCC2)c2nc3ccccc3s2)cc1	5	-7	9.6*	0	15	12	7	11*
CN(C)c1ccc(C(=S)N2CCOCC2)cc1	1	9.0*	-3	-1	-5	.	.	.	MIN6 prolif-2=0
Cn1cc(CN2CCC(n3nccc3NC(=O)c3ccc4c(c3)OCO4)CC2)cn1	-1	.	0	-2	-9	.	.	.
COCCCn1c(=O)/c(=C\c2ccc(OC(F)F)c(OC)c2)s/c1=C(/C#N)C(N)=O	2	9.0*	14*	0	14	13	36*	39*	MIN6 prolif-2=-1
Cc1cc(NC(=O)/C=C/c2ccc(F)cc2)n(-c2nc3ccccc3[nH]2)n1	-7	0	-1	-2	.	17	.	.
COC(=O)Cn1c(=NC(=O)c2ccc(OC)cc2)sc2cc(OC)ccc21	34*	2	64*	1	.	22	49*	60*	NR1D1 mod conf=-3
CCOC(=O)c1sc(NC(=O)c2ccco2)nc1-c1ccccc1	46*	3	10*	1	-12	-5	30*	57*	NR1D1 mod conf=25*
COc1ccc(C(=O)N=C2SC3CS(=O)(=O)CC3N2c2ccc(N(C)C)cc2)cc1OC (stereo unspecified)	53*	14*	-2	0	.	3	.	.	MIN6 prolif-2=3;NR1D1 mod conf=12
CCCn1c(=O)c(-c2nc3ccccc3[nH]2)c(O)c2ccccc21	26*	-1	50*	-1	11	26	62*	71*	NR1D1 mod conf=-4
Cc1ccc(-c2nc3ccccc3s2)cc1NC(=S)NC(=O)c1ccccc1	-1	-3	0	-1	.	7	.	.
CCOc1ccc(N(CC(=O)NC2CCCCC2)C(=O)CCC(=O)Nc2cc(C)ccn2)cc1	9	3	-3	0	.	-8	.	.
COc1ccc(OC)c2c1sc(=NC(=O)C1COc3ccccc3O1)n2C (stereo unspecified)	29*	7.7*	-1	1	-1	29	.	.	MIN6 prolif-2=-2;NR1D1 mod conf=21*
SMILES	NR1D1 modulator	MIN6 prolif-1	PG9 binder	iPSC survival up	H9c2 TAG inh	T cruzi repl	PG9 binder conf	PGV04 Ab binding	others
COc1cccc(Nc2c3c(nc4c(-c5ccccc5)c(C)nn24)CCC3)c1	4	-6	-1	1	-25	47	.	.
COc1cc2c(c(OCC(=O)NC(C)C)c1)C(=O)O[C@@H](C)CCCC(=O)CCCCC2	-3	-1	-2	0	.	0	.	.
CCC(=O)N1N=C(c2ccccc2)CC1c1ccc([N+](=O)[O-])cc1 (stereo unspecified)	-1	7.3*	0	0	.	9	.	.	MIN6 prolif-2=-6
CCc1ccc(C2=NN(CCC(=O)NCC3CCCO3)C(=O)CC2)cc1 (stereo unspecified)	-4	3	1	0	.	1	.	.
Cc1ccc(CNC(=O)CS(=O)(=O)Cc2nc(-c3ccc(C)cc3)oc2C)cc1	28*	-1	28*	0	.	9	20*	53*	NR1D1 mod conf=12
O=c1cc(-c2ccccc2)[nH]c2nc3ccccc3n12	24*	-5	13*	-4	-5	9	20*	32*	NR1D1 mod conf=17*
